Screening results: PubChem, several laboratories
Compounds with a hit are over-represented: about 2.5% of the library has one in this group of screens.
DNMT1 inh: DNMT1 (human) enzyme inhibition; P26358; DNMT1 molecular beacon, Hinp1I cleavage, fluorescence; inhibition (reported as % activation of signal), % at 10 µM; 360,000 tested, 0.83% active; AID 588458; in the data active = inhibition above about 50%
NS3 helicase inh: blocks Hepatitis C virus NS3 helicase unwinding; NS3 helicase DNA unwinding, Cy5 molecular beacon fluorescence; inhibition, % at 10.9 µM; 290,000 tested, 0.56% active; AID 1800;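 active = inhibition above the mean of all tested compounds plus 3 SD, set per campaign, cut at about 35% in these data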;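 note: 0% = DMSO wells and 100% = thioflavine S control wells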
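assay system = NS3 helicase fragment of HCV | buffer or medium = MOPS pH 6.5, MgCl2, DTT, Tween20, BSA | timing = 60 min unwinding reaction at 25 °C after ATP addition | signal = Cy5 beacon fluorescence read at start and 1 h | read-out basis = % inhibition of unwinding | control set = low DMSO, high thioflavine S at 110 µM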
UHRF1 MBD2 ctr: human UHRF1 methylated DNA binding inhibitors; UHRF1 binding to methylated oligo, TR-FRET; inhibition, % at 4.4 µM; 370,000 tested, 0.75% active; AID 687016;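 note: UHRF1 SRA domain binding a hemimethylated CpG hairpin DNA probe; 0% = median of test compound wells and 100% = reference inhibitor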
Pemphigus Ab inh: inhibitors of pemphigus antibody binding to human desmoglein-3; P32926; DSG3-coupled beads, scFv-anti-DSG3-GFP binding, flow cytometry; stronger effect = lower value; binding (percent of control), % at 10 µM; 310,000 tested, 0.48% active;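 active = binding more than 3 SD below its plate's average and above zero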;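 note: hits lower antibody fragment binding to DSG3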
SUMO1 PPI mod: SUMO1-SIM interaction modulation | SUMO1 binding to a labelled peptide, TR-FRET, 1 h | inhibition, % at 20 µM | 360,000 tested, 0.33% active | AID 602429; in the data active = inhibition above about 37%
MBD2 inh: blocks human MBD2 binding to methylated DNA | Q9UBB5 | TR-FRET, MBD2 binding to methylated oligonucleotide | inhibition, % at 4.4 µM | 370,000 tested, 0.31% active | AID 686964; in the data active = inhibition above about 13%
UHRF1 DNA bind: inhibits human UHRF1 binding to methylated oligonucleotide, MBD2 counter-screen; shares compounds with MBD2 inh; TR-FRET; inhibition, % at 4.4 µM; 1,000 tested, 25% active;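 note: UHRF1 SRA domain binding a labeled hemimethylated CpG hairpin DNA; 0% = vehicle only and 100% = reference inhibitor with vehicle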
MBD2 confirm: MBD2-DBD methyl-DNA binding inhibition, TR-FRET confirmation; TR-FRET MBD2-DBD binding to methylated oligonucleotide; 1,000 tested, 26% active; inhibition, % at 4.4 µM; shares compounds with MBD2 inh; in the data active = inhibition above about 14%
* = called active by the depositor; · = not tested or not shown; ! = a repeat was not active. Cut-off read from the data, not from the text of the source, unless noted: active = inhibition above about 21%; inactive = the rest.

SMILES | DNMT1 inh | NS3 helicase inh | UHRF1 MBD2 ctr | Pemphigus Ab inh | SUMO1 PPI mod | MBD2 inh | UHRF1 DNA bind | MBD2 confirm
O=C(OCC#CCSc1nnc(-c2cccc3ncccc23)o1)c1ccc(F)cc1 | · | · | 0 | · | · | -4 | · | ·
O=C(COC(=O)c1ccccc1)Nc1ncc([N+](=O)[O-])s1 | 93* | · | 44* | 87 | 58* | 15* | 48* | 18*
Nc1ncnc2oc(-c3ccco3)c(-c3ccco3)c12 | 93* | 22 | 92* | 52* | 31 | 81* | 53* | 39*
CCN(C[C@H]1N[C@@](C)(C(=O)OC)[C@H]2C(=O)N(C)C(=O)[C@@H]12)C(=O)Nc1ccc(C(F)(F)F)cc1 | 4 | · | 22* | 99 | 0 | 15* | 8 | 3
CN(C)C(=O)c1cccc(-c2cnc3c(NC=O)cc(-c4ccccc4N(C)C)cn23)c1 | 141* | · | -6 | · | -4 | 36* | -10 | 30*
CN(CCC#N)C(=O)COC(=O)/C=C/c1ccc2c(c1)OCO2 | 1 | -4 | -2 | 101 | -14 | -8 | · | ·
O=c1[nH]c(Nc2ccccn2)cc2ccccc12 | 30 | · | -5 | 98 | 9 | -11 | · | ·
Cc1nccn1-c1ccc(C=O)cc1 | 6 | -7 | 2 | 96 | 2 | 40* | 0 | 3
CCOC(=O)c1cccc(NC(=O)CCNS(=O)(=O)c2ccc3c(c2)CCN3C(=O)CC)c1 | 3 | 3 | -2 | 101 | -2 | 4 | · | ·
COc1ccc(Cl)cc1Nc1nc(NCCO)nc(N2CCCC2)n1 | -5 | 6 | 72* | 76 | 0 | 17* | 1 | 10
CCOc1ccc(C(=O)N2CCN(CC(=O)N3CCCC3)CC2)cc1OCC | 4 | · | 22* | 100 | 2 | 16* | 5 | 1
O=C(/C=C/c1ccc(O)c([N+](=O)[O-])c1)c1ccc2ccccc2c1 | 4 | -3 | 0 | 102 | -13 | 44* | 4 | -1
COc1cc2c(cc1NC(=O)COC(=O)Cn1cnc3ccccc31)oc1ccccc12 | -7 | -5 | -4 | 109 | 2 | 19* | 3 | 3
CCCCCCOC(=O)Cc1c(C)nc(-c2ccccc2)[nH]c1=O | 1 | 5 | 15 | 102 | 0 | 13* | 3 | 2
O=C(CN1C(=O)S/C(=C\c2ccc(C(=O)O)cc2)C1=O)Nc1ccccc1 | 0 | 4 | 2 | 96 | -27 | 0 | · | ·
O=C(c1cc2cc(F)ccc2[nH]1)N1CCCC(Nc2ccc(F)cc2)C1 (stereo not drawn) | -4 | -13 | 2 | · | 0 | -1 | · | ·
O=C(O)CN1CCNCC1 | · | 1 | · | · | · | · | · | ·
CCC(=O)Nc1c(C#N)c2nc3ccccc3nc2n1-c1ccccc1C | -20 | -5 | -2 | 93 | -17 | 0 | · | ·
COC(=O)C1=C(C)N(Cc2ccccc2)C(=S)N[C@H]1c1ccc(Br)cc1 | -4 | · | -2 | 99 | -5 | 0 | · | ·
O=C(Nc1cccc(OCC(=O)N2CCOCC2)c1)c1cccc(Cl)c1 | -1 | 1 | -2 | 109 | 0 | -2 | · | ·
COc1ccc(-c2sc3cc(OC)c(OC)cc3c2C#CC(C)(C)O)cc1 | 25 | · | 12 | 88 | -1 | 6 | · | ·
CC(=O)Nc1ccc(S(=O)(=O)N2CCN(Cc3nc4sc(C)c(C)c4c(=O)[nH]3)CC2)cc1 | 2 | 0 | 2 | 97 | -14 | -8 | · | ·
Cc1cc(C)cc(Nc2cc(=O)n(C3CCCCC3)c(=O)[nH]2)c1 | -10 | 1 | 2 | 105 | -2 | -7 | · | ·
COc1cc2c(cc1OC)CN(C(=O)CCOc1ccccc1C)CC2 | 2 | -9 | 1 | · | 11 | 14* | 3 | 1
COc1ccc2c3c([nH]c2c1)C(C)N(C(C)=O)CC3 (stereo not drawn) | 0 | -3 | 3 | 96 | 0 | 5 | · | ·
SMILES | DNMT1 inh | NS3 helicase inh | UHRF1 MBD2 ctr | Pemphigus Ab inh | SUMO1 PPI mod | MBD2 inh | UHRF1 DNA bind | MBD2 confirm
COc1ccccc1Cc1c(-c2ccc(OC)c(OC)c2)nc2ccc(C)cn12 | -12 | · | 14 | · | 6 | 3 | · | ·
CCOC(=O)c1nn(-c2ccc(C)cc2)c(=O)cc1OCC(=O)Nc1cccc(OC)c1 | 1 | · | -1 | 100 | 4 | -2 | · | ·
Cn1c(O)c(/C=N/NC(=O)c2cc3ccccc3cc2O)c2ccccc21 | -21 | -5 | -2 | 113 | -9 | -3 | · | ·
COc1cccc(CC(=O)Nc2ccc(S(=O)(=O)N3CCCCC3)cc2)c1 | -3 | · | 1 | 124 | 9 | 13* | 5 | 3
Cc1ccc(NC(=O)CN(C)C(=O)CNC(=O)c2sc3ccccc3c2Cl)cc1 | -4 | · | -3 | 100 | -7 | 50* | 4 | 2
O=C(O)COc1ccc2c(c1)O/C(=C\c1ccco1)C2=O | 69* | 11 | 63* | 100 | 7 | 15* | 42* | 9
CCOC(=O)C1CCN(C(=O)/C=C/c2ccc(S(=O)(=O)N3CCOCC3)cc2)CC1 | -3 | · | 3 | 91 | -11 | -3 | · | ·
Cc1ccc(S(=O)(=O)N2CCOCC2)cc1NC(=O)Cn1c(=O)ccn(Cc2ccccc2)c1=O | 2 | · | -3 | 105 | -6 | 14* | 7 | 1
Cn1c(SCC(=O)c2c(N)n(C)c(=O)n(C)c2=O)nnc1-c1ccccc1F | -1 | -6 | 2 | 105 | 5 | 32* | -3 | 0
Cc1cc(C)n2c(Nc3ccc4c(c3)OCCO4)c(-c3ccc(C)o3)nc2n1 | -2 | 2 | 26* | 99 | -5 | 16* | 2 | 2
O=C1c2cccc(NCCCNCCO)c2C(=O)c2cccc(NCCCNCCO)c21 | -100 | · | 93* | 79 | -36 | 105* | 82* | 102*
COc1ccc(NC(=O)CN(C)S(=O)(=O)c2ccc(Br)s2)cc1OC | 0 | -3 | 1 | 110 | 2 | 6 | · | ·
C=Cc1c(C)c2cc3[nH]c(cc4nc(cc5nc(cc1[nH]2)C(C)=C5CCC(=O)O)C(CCC(=O)O)=C4C)c(C)c3C=C | 79* | · | 75* | 25*! | 112*! | 47* | 97* | 67*
c1ccc(-c2csc(Nc3cccnc3)n2)nc1 | 0 | 0 | -3 | 101 | 2 | 27* | 0 | 2
CCc1ccc(C(=O)Nc2cccnc2Oc2ccc(Cl)cc2)cc1 | 3 | 4 | 3 | 100 | 1 | -3 | · | ·
COc1ccc(NC(=O)COC(=O)CCc2ccc(S(=O)(=O)N3CCOCC3)cc2)cc1OC | 2 | · | 0 | 96 | 6 | 2 | · | ·
